Data reported in ChEMBL document CHEMBL1144184, “Preparation and biological evaluation of 5-substituted retinoic acids” (2008).
Active and inactive are the calls of the source. The calls are words filed in the database; no cut-off is given here.

Tests used:
HL-60 [1] = test: Cell cycle arrest in human HL-60 cells assessed as accumulation at G0/G1 phase at 10 pM to 1 uM by FACS; assay type: functional, cell-based
Method in brief: (§1)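 HL-60 cells (RPMI-1640, 10% dextran-coated charcoal-treated FCS, kanamycin; S-phase synchronized twice with 2.5 mM thymidine) seeded 10⁵ cells/well and exposed to retinoids for 3 days at 37 °C, 5% CO₂. Cells permeabilized with 0.2% Triton-X plus RNase (37 °C, 1 h), stained with propidium iodide (4 °C, 20 min), and cell cycle phases quantified by flow cytometry (488 nm argon laser).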

HL-60 [2] = test: Antiproliferative activity against human HL-60 cells assessed as cell cycle distribution at 0.0001 uM to 1 uM after 3 days by FACS relative to ATRA; assay type: functional; method in brief: as §1
HL-60 [3] = test: Induction of human HL-60 cell differentiation assessed as cell surface CD11b antigen expression measured as mean fluorescence index at 0.0001 uM to 1 uM after 3 days by FACS relative to ATRA; assay type: functional
Method in brief: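 Thymidine-synchronized HL-60 cells, 10⁵ cells/well, cultured 3 days with retinoids (10^-10–10^-6 M) in RPMI-1640. CD11b surface expression quantified by flow cytometry (excitation 490 nm, emission 520 nm), 10⁴ cells counted per treatment. Readout is mean fluorescence index (% fluorescent cells × mean intensity), normalized to ATRA values.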

HL-60 [4] = test: Induction of apoptosis in human HL-60 cells assessed as DNA fragmentation by agarose gel electrophoresis; assay type: functional, cell-based
Method in brief: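 HL-60 cells exposed to increasing retinoid concentrations. DNA isolated from each culture, run on a 2% agarose gel, stained with ethidium bromide and viewed under UV. Laddering scored as positive or negative.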

[5] = biological target: T1, Retinoic acid receptor beta (Homo sapiens) (UniProt P10826); test: Increase in transcriptional activity of human RARbeta receptor expressed in human MG63 cells co-transfected with pGL3-RARE at 1 uM by luciferase reporter gene assay relative to ATRA; assay type: cell-based; conditions: MG-63, in the assay text read “relative to control” for “relative to ATRA”
T1 sequence (whole entry): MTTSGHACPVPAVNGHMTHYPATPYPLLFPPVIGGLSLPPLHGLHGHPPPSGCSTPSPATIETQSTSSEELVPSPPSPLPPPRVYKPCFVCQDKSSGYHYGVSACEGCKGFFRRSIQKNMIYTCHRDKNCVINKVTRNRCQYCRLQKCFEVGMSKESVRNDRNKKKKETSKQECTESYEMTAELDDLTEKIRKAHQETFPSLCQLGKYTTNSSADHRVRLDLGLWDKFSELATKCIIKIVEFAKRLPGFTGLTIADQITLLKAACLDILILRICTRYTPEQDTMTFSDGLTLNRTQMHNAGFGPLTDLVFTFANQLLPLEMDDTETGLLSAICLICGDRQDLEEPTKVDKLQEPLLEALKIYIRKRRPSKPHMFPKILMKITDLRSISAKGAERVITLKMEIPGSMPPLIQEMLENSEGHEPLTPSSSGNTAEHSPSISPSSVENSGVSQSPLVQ
Method in brief: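 MG-63 osteosarcoma cells in DMEM with 10% charcoal-stripped FCS were seeded 2 × 10⁵/well the day before transfection. Cotransfected (Tfx-50) with human RARβ promoter–RARE3-SV40-luciferase reporter and pRL-CMV control. Retinoids applied for 2 days at 10^-6 M. Firefly luciferase normalized to Sea Pansy luciferase, expressed as fold induction over control. At least three repeats, mean ± SE.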

CC(/C=C/C1=C(Cc2ccccc2)CCCC1(C)C)=C\C=C\C(C)=C\C(=O)O
Activity (HL-60 [1]): Active | Activity (HL-60 [2]): 2 | Activity (HL-60 [3]): 2 | Activity (HL-60 [4]): inactive | Activity [5]: Active

CC(/C=C/C1=C(CC(C)C)CCCC1(C)C)=C\C=C\C(C)=C\C(=O)O
Activity (HL-60 [1]): Active | Activity (HL-60 [2]): 35 | Activity (HL-60 [3]): 310 | Activity (HL-60 [4]): inactive | Activity [5]: Active

CCCCC1=C(/C=C/C(C)=C/C=C/C(C)=C/C(=O)O)C(C)(C)CCC1
Activity (HL-60 [1]): Active | Activity (HL-60 [2]): 193 | Activity (HL-60 [3]): 129 | Activity (HL-60 [4]): inactive | Activity [5]: Active

CC(/C=C/C1=C(Cc2ccc3ccccc3c2)CCCC1(C)C)=C\C=C\C(C)=C\C(=O)O
Activity (HL-60 [1]): Active | Activity (HL-60 [2]): <0.81 | Activity (HL-60 [3]): <0.22 | Activity (HL-60 [4]): inactive | Activity [5]: Active

CC(=C/C=C/C(C)=C/C(=O)O)/C=C/C1=C(Cc2ccccc2)CCCC1(C)C
Activity (HL-60 [2]): 11 | Activity (HL-60 [3]): 6 | Activity (HL-60 [4]): inactive

CCCCC1=C(/C=C/C(C)=C\C=C\C(C)=C\C(=O)O)C(C)(C)CCC1
Activity (HL-60 [2]): 14 | Activity (HL-60 [3]): 9 | Activity (HL-60 [4]): inactive

CC(=C/C=C/C(C)=C/C(=O)O)/C=C/C1=C(Cc2ccc3ccccc3c2)CCCC1(C)C
Activity (HL-60 [2]): <0.81 | Activity (HL-60 [3]): <0.22 | Activity (HL-60 [4]): inactive

CC(=C/C=C/C(C)=C/C(=O)O)/C=C/C1=C(CC(C)C)CCCC1(C)C
Activity (HL-60 [2]): 16 | Activity (HL-60 [3]): 10 | Activity (HL-60 [4]): inactive
